Rows were chosen to be rich in hits. Some 3.7% of all compounds tested hit in one or more screens of this group.
Kir21 inh: blocks the mouse Kir2.1 inward-rectifier potassium channel | HEK293-Kir2.1, FluxOR thallium flux fluorescence; stronger effect = lower value | AID 1672 | B-score at 10 µM | hit rate 0.85% among 310,000;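 active = fluorescence ratio B-score at or below minus 3 SD of library scores, with starting-brightness B-score within 2 SD, cut at about -4.2 in these data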;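 note: channel flux triggered by added potassium and thallium sulfate stimulus; B-score of peak minus minimum fluorescence over baseline after thallium stimulus; more negative B-score means stronger Kir2.1 block with less thallium influx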
KCNK9 block: inhibitors of human KCNK9 two-pore domain potassium channel. hit rate 1.2% among 310,000. HEK293 KCNK9, FluxOR thallium flux fluorescence; stronger effect = lower value. Q9NPC2. B-score at 10 µM;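 active = ratio B-score over 3 SD below the library mean, with starting fluorescence within 5 SD of its mean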;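 note: negative B-score means less thallium flux so channel inhibition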
Target sequence (Q9NPC2 whole entry, looked up, the tested form may be a part): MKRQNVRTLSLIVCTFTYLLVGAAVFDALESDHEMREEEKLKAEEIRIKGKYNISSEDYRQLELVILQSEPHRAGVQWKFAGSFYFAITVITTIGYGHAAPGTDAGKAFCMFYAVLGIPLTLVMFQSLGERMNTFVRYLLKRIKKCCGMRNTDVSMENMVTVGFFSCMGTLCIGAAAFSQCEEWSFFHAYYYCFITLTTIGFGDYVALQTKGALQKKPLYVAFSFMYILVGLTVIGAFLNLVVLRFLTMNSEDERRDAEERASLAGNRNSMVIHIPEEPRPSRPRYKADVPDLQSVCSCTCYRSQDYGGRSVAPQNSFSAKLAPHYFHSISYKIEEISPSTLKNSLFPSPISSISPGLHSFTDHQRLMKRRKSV
hERG protect: compounds protecting human hERG from proarrhythmic drug block | CHO-hERG, FluxOR thallium flux, dofetilide IC70 present | Q12809 | hit rate 0.51% among 310,000 | AID 1511 | activation (rescue from dofetilide block), less the hit threshold, % at 10 µM;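 active = activation above the mean of controls blocked by dofetilide plus 5 SD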;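 note: thallium influx through hERG after potassium depolarization seen as dye fluorescence rise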
KCNQ1 block: inhibitors of human KCNQ1 potassium channel; B-score at 10 µM; AID 2642; P51787; hit rate 1.3% among 310,000; CHO-K1 KCNQ1, FluxOR thallium flux fluorescence; stronger effect = higher value;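 active = compounds whose thallium flux B-score, printed positive for inhibition, exceeds three library SD while starting fluorescence stays within three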;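 note: channel opened by potassium depolarization with thallium stimulus after 20 min compound exposure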
KCNK3 block: human KCNK3 channel inhibition, primary screen; O14649; hit rate 0.84% among 340,000; B-score at 10 µM; CHO-KCNK3 thallium flux, FluxOR fluorescence; stronger effect = lower value;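 active = B-score under library mean minus 4 SD, starting fluorescence ratio at most library mean plus 5 SD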;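 note: more negative B-score means stronger inhibition of thallium flux through KCNK3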
KCNQ1 pot: human KCNQ1 channel potentiation or activation; P51787; CHO-K1 KCNQ1, thallium flux FluxOR fluorescence; stronger effect = higher value; B-score at 10 µM; hit rate 0.35% among 310,000;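 active = fluorescence ratio B-score, a plate-corrected score, at least three library SD, with initial intensity B-score within 5 SD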
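Assay system: CHO-K1 cells stably expressing KCNQ1. Medium: assay buffer for compound exposure, DMSO matched across wells. Timing: 37 °C overnight plating, 90-min dark dye load, 20-min compound pretreatment. Signal: kinetic FluxOR fluorescence, 10 s baseline plus 110 s post-stimulus.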
* = called active by the depositor; i = inactive; · = not tested or not shown.

SMILES	Kir21 inh	KCNK9 block	hERG protect	KCNQ1 block	KCNK3 block	KCNQ1 pot
S=C(NCCc1ccccc1)NC1CCCCCC1	0.69	i	-14	i	i	i
Cc1cnc(C(=O)OCc2ccc(Br)cc2)cn1	0.02	i	-7	i	i	i
CNC(=O)c1c(NC(=O)c2nc3ccccc3s2)sc2c1CCC2	0.01	-7.8*	-19	8*	i	i
O=C(NCc1ccccc1)C1=C[C@@H](C2CC2)C[C@@H](OCc2ccc(CO)cc2)O1	-2.4	i	-12	i	i	i
O=C(Nc1ccc(C(F)(F)F)cc1)N1CCN(c2ccnc3cc(Cl)ccc23)CC1	-0.43	i	-10	6*	i	i
CCOC(=O)c1c(N)sc(C(O)(C(F)(F)F)C(F)(F)F)c1-c1ccccc1	-0.86	-7.5*	-18	i	i	i
CCCCc1nc2sc3c(SCCN(C)C)ncnc3c2c2c1CCC2	0.1	i	-6	i	i	21*
Cc1cc(C)c(S(=O)(=O)c2ccccc2)c(OC(=O)c2c(F)cccc2F)n1	-3.2	i	-6	i	i	i
CC(/C=N/n1c(-c2ccc(Cl)cc2)n[nH]c1=S)=C\c1ccco1	0.8	i	3	i	i	9*
C1=CC2=NC34CCCCC3CC3=C(CCCC3)N4C2=CC1=NC1CCCCC1 (stereo not drawn)	0.06	i	-17	7*	i	i
Cc1ccc(NC(=O)CCCc2ccccc2)nc1	0.83	i	-16	6*	i	i
O=C(CSc1nncc2ccccc12)Nc1ccc(C(=O)O)cc1	1.4	i	-7	i	i	i
CCOc1ccccc1C(=O)NC(C(=O)N(C)Cc1ccc2c(c1)OCO2)C(C)C (stereo not drawn)	·	·	·	·	-9.2*	·
Cc1c(N2C(=O)/C(=C/c3ccc(N(C)C)cc3)N(C)C2=S)c(=O)n(-c2ccccc2)n1C	·	·	·	·	i	·
COc1ccc(NC(=O)CN2CCN(C3c4ccccc4-c4ccccc43)CC2)cc1	0.01	i	-15	i	i	8*
O=C(COc1ccc([N+](=O)[O-])cc1)N(Cc1cccs1)C1CCS(=O)(=O)C1 (stereo not drawn)	-0.84	i	-8	i	i	i
N#CC(c1ccccc1)N(CCCCl)C(=O)c1ccccc1 (stereo not drawn)	-4.6*	i	-7	i	i	i
COc1ccc(-c2csc(N(CCCN(C)C)C(=O)c3ccccc3Cl)n2)cc1	-2.4	i	-4	i	i	11*
COc1ccc2ccccc2c1C1CC(=O)N2CN(C)CSC2=C1C#N (stereo not drawn)	-0.25	i	-17	6*	i	i
O=C(COc1ccc(Br)cc1CNC1CCCCC1)NCCc1ccccc1	-4.2	i	-14	8*	i	i
Cc1ccc(S(=O)(=O)Oc2ccc(/C=C3/C(=N)N4C(=NC3=O)SN=C4S(C)(=O)=O)cc2)cc1	0.02	i	-13	i	i	i
COc1cc(NC(=O)CSc2ncnc3sc4c(c23)CCC(C)C4)c(C(=O)O)cc1OC (stereo not drawn)	-0.06	i	51*	i	i	39*
CCCCn1c(C2CCCCC2)nc2cc3[nH]c(=O)c(C(C)C)nc3cc21	-0.72	i	-21	i	i	i
CN=c1sc2c(n1C)C(=O)c1ccccc1C2=O	·	·	·	·	i	·
CC(C)n1cc(NC(=O)c2cc(-c3ccccc3)on2)cn1	0.62	i	-2	i	i	11*
SMILES	Kir21 inh	KCNK9 block	hERG protect	KCNQ1 block	KCNK3 block	KCNQ1 pot
CCOc1ccccc1NC(=O)c1cc(=O)[nH]c2ccc(S(=O)(=O)N3CCOCC3)cc12	·	·	·	·	i	·
CC(=O)OCC(=O)[C@@]12OC(C)(C)O[C@@H]1C[C@H]1[C@@H]3C[C@H](F)C4=CC(=O)C=C[C@]4(C)[C@@]3(F)[C@@H](O)C[C@@]12C	0.96	i	1	i	·	i
O=C(c1cccc(OC2CCN(Cc3ccc(F)cc3Cl)CC2)c1)N1CCCC1	-4.7*	i	-7	i	i	i
CCOC(=O)c1c(-c2ccccc2)oc2ccc(OCC(O)CNCCN(C)C)cc12 (stereo not drawn)	-5.2*	i	-11	i	i	i
c1ccc2c(N3CCCCCC3)nc(-c3ccncc3)nc2c1	0.6	-6.6*	-16	i	i	i
COc1ccc(C2CC(c3ccccc3)=NN2c2ccc(S(N)(=O)=O)cc2)cc1 (stereo not drawn)	0.18	i	-10	i	i	i
CC(C)C(=O)Nc1cccc(C(=O)NCCc2ccc(S(N)(=O)=O)cc2)c1	-0.28	i	-10	i	i	i
COc1cc(C2Nc3ccccc3C(=O)N2c2ccccc2)ccc1O (stereo not drawn)	0.61	i	-3	i	i	i
COc1cc(NC(=O)CSc2nc(C)c(C)c(C)n2)cc(OC)c1	0.23	i	7.5*	i	i	i
Cc1ccc(S(=O)(=O)N(Cc2ccc(F)cc2)Cc2ccco2)cc1	-0.7	i	-6	6*	i	i
Cc1cccnc1NCc1ccc(O)c2ncccc12	1.6	i	6.8*	i	i	i
Cc1cn(C2OC(COC(=O)c3ccccc3)C(O)C2O)c(=O)[nH]c1=O (stereo not drawn)	0.31	i	-14	i	i	i
COc1ccc(C(=O)COC(=O)c2nc3nccc(C)n3n2)cc1F	·	·	·	·	i	·
CC(C)(C)c1ccc(C(=O)NC(=S)Nc2nc3c(s2)CCCC3)cc1	-0.5	i	28*	i	i	33*
COc1ccc(/C=N/NC(=O)c2nc(-c3ccccc3)cc(-c3ccccc3)n2)cc1	0.09	-7.1*	-10	10*	i	i
CC(C)OC(=O)CSc1nc(C(C)C)nc2ccccc12	-1.4	i	-13	i	i	i
CCN(C(=O)CSc1nc2ccccc2[nH]1)C1CCS(=O)(=O)C1 (stereo not drawn)	·	·	·	·	i	·
COc1cc(/C=N/Nc2ccccc2C(F)(F)F)ccc1O	0.07	-6.9*	-12	i	i	i
O=C(C(=O)N1CCCC1)c1c(-c2ccccc2)[nH]c2ccccc12	0.53	i	1	i	i	i
COc1ccc(Nc2oc(COc3ccccc3F)nc2C#N)cc1	0.38	-8*	-10	i	i	i
CC(C)(C)c1cnnn1-c1ccc(NC(=O)c2ccc(Br)o2)cc1	-0.69	-7.1*	-9	i	i	i
C/[N+]([O-])=C\C1C(=O)CC(C)(C)CC1=O	-1.8	i	-4	i	i	i
Cc1ccc(NC(=O)CN(C)C(=O)c2cc(-c3cccs3)nn2-c2ccccc2)cc1	·	·	·	·	i	·
C/C=C/c1ccc(OCCOCCNCc2ccccc2)c(OC)c1	-6.2*	i	-12	i	i	i

Screening results: PubChem BioAssay, Johns Hopkins Ion Channel Center
